Laboratory results from ChEMBL document CHEMBL4706497, “The structure-based optimization of δ-sultone-fused pyrazoles as selective BuChE inhibitors” (Eur J Med Chem, 2020).
The source made the active and inactive calls. The rule behind the calls is not given here.

Columns and labels:
Cholinesterase [1] = target: T1, Cholinesterase (Equus caballus, UniProt P81908); experiment: Inhibition of equine serum BuChE using butyrylthiocholine iodide as substrate preincubated with enzyme for 20 mins followed by addition of substrate and measured after 20 mins by DTNB reagent based Ellman's method; assay type: cell-free
Outline: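 Enzyme at 0.036 U/mL in 0.1 M phosphate buffer pH 8, preincubated with inhibitor 20 min at 37 °C. Then 0.5 mM butyrylthiocholine iodide and 0.35 mM DTNB added, and A410 read after 20 min. IC50 taken graphically from log concentration vs % inhibition curves. Mean ± SEM of at least three independent experiments.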

[2] = Antioxidant activity assessed as free radical scavenging activity at 100 uM measured after 2 hrs under dark conditions by DPPH assay relative to control; assay type: functional
Outline: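 Each compound at 100 μM mixed with DPPH (140 μM) and incubated 2 h in the dark at 37 °C. Absorbance read at 520 nm. Reduction percentage = (1 − A_C/A₀) × 100%, with A_C and A₀ the absorbance with and without compound. Ascorbic acid served as standard.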

[3] = Octanol/Water partition coefficient, log P of the compound in PBS buffer at pH7.4 measured after 48 hrs by shake flask method; assay type: physicochemical; conditions: pH 7.4
Outline: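 Shake-flask partition between equal volumes of n-octanol and PBS pH 7.4, pre-saturated by sonication and standing 24 h. Compound added, vessel sealed and shaken at 37 °C for 48 h to equilibrate, then phases analysed by HPLC.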

[4] = target: Acetylcholinesterase (AChE) (Electrophorus electricus, UniProt O42275); experiment: Inhibition of recombinant electric eel AChE using acetylthiocholine iodide as substrate at 20 uM preincubated with enzyme for 20 mins followed by addition of substrate and measured after 20 mins by DTNB reagent based Ellman's method; conditions: probe acetylthiocholine iodide, time 40 min
Outline: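 Enzyme at 0.036 U/mL in 0.1 M phosphate buffer pH 8, preincubated 20 min at 37 °C with compound at 20 μM. Then 0.35 mM acetylthiocholine iodide and 0.35 mM DTNB added, and A410 read after 20 min. Percent inhibition compared with a no-inhibitor control.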

[5] = target: Cholinesterase (Equus caballus) (UniProt P81908); experiment: Reversible inhibition of equine serum BChE using butyrylthiolcholine iodide as substrate at 0.02 to 0.08 uM by Lineweaver-Burk plot analysis; assay type: cell-free; conditions: dose 0.02-0.08 µM
Outline: (§1)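 Run under the standard Ellman conditions (0.036 U/mL enzyme, pH 8, 37 °C). Six butyrylthiocholine concentrations (0.1–1 mM) crossed with inhibitor at 0, 0.02, 0.04 and 0.08 μM. Lineweaver-Burk plots and secondary plots used for mode of inhibition and Ki. Reversibility tested by varying enzyme at 0–0.72 U/mL at each inhibitor concentration.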

Cholinesterase [6] = target: T1, Cholinesterase; experiment: Mixed inhibition of equine serum BChE using butyrylthiolcholine iodide as substrate by Lineweaver-Burk plot analysis; assay type: cell-free; outline: as §1
HepG2 [7] = experiment: Cytotoxicity against human HepG2 cells assessed as reduction in cell viability at 50 uM measured after 24 hrs by MTT assay; assay type: cell-based; conditions: hepg2, 24 h
Outline: (§2)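 HepG2 and LO2 cells grown in DMEM with 10% FBS, penicillin/streptomycin, 37 °C, 5% CO2. Cells seeded at 1×10^4/well, cultured 24 h, then exposed 24 h to compound diluted in DMEM (range 1–50 μM). MTT 0.5 mg/mL added for 4 h, formazan dissolved in DMSO, OD read at 492 nm. Viability is given relative to medium-only blank (100%); three independent experiments.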

L02 [8] = experiment: Cytotoxicity against human L02 cells assessed as reduction in cell viability at 50 uM measured after 24 hrs by MTT assay; assay type: cell-based; conditions: l02, 24 h; outline: as §2
[9] = Neuroprotective activity against H2O2 induced cytotoxicity in […] cells assessed as cell viability at 25 uM preincubated for 3 hrs followed by addition of H2O2 measured after 24 hrs by MTT assay; assay type: functional; conditions: PC-12, time 27 hrs, read-out: Activity
Outline: (§3)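 PC12 cells seeded at 1×10^4/well and incubated overnight. Pretreated 3 h with compound (1–25 µM), then medium replaced with fresh medium containing compound plus 100 µM H2O2 for a further 24 h. Viability read by MTT (0.5 mg/mL, 4 h), formazan dissolved in DMSO, OD at 492 nm, corrected for blank.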

[10] = Neuroprotective activity against H2O2 induced cytotoxicity in […] cells assessed as cell viability at […] uM preincubated for 3 hrs followed by addition of H2O2 measured after 24 hrs by MTT assay; assay type: functional; conditions: PC-12, time 27 hrs, read-out: Activity
HepG2 [11] = experiment: Cytotoxicity against human HepG2 cells assessed as reduction in cell viability at 10 to 25 uM measured after 24 hrs by MTT assay; assay type: cell-based; conditions: hepg2, 24 h, dose 10-25 µM; outline: as §2
L02 [12] = experiment: Cytotoxicity against human L02 cells assessed as reduction in cell viability at 10 to 25 uM measured after 24 hrs by MTT assay; assay type: cell-based; conditions: l02, 24 h, dose 10-25 µM; outline: as §2
PC-12 = experiment: Neuroprotective activity against H2O2 induced cytotoxicity in […] cells assessed as cell viability preincubated for 3 hrs followed by addition of H2O2 measured after 24 hrs by MTT assay; assay type: functional, cell-based; conditions: dose 6.25-25 µM, time 27.0 hrs; outline: as §3
[13] = Selectivity for equine serum BuChE over recombinant electric eel AChE

T1 sequence (P81908 whole entry): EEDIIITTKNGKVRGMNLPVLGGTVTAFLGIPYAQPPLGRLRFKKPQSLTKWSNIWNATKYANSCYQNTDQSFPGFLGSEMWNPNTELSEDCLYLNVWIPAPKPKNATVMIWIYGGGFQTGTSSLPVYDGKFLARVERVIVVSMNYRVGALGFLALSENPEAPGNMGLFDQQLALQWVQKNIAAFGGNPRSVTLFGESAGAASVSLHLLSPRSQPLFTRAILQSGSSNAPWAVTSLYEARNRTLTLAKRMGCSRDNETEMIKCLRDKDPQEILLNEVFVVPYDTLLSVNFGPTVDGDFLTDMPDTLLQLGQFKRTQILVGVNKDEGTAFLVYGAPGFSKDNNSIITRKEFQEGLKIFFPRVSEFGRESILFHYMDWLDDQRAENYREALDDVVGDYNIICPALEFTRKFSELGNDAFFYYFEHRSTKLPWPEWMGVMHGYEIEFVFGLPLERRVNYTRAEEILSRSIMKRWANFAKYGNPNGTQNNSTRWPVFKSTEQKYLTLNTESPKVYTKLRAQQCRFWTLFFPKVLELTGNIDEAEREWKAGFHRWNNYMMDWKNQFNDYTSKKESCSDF
Acetylcholinesterase (AChE), sequence (O42275 whole entry): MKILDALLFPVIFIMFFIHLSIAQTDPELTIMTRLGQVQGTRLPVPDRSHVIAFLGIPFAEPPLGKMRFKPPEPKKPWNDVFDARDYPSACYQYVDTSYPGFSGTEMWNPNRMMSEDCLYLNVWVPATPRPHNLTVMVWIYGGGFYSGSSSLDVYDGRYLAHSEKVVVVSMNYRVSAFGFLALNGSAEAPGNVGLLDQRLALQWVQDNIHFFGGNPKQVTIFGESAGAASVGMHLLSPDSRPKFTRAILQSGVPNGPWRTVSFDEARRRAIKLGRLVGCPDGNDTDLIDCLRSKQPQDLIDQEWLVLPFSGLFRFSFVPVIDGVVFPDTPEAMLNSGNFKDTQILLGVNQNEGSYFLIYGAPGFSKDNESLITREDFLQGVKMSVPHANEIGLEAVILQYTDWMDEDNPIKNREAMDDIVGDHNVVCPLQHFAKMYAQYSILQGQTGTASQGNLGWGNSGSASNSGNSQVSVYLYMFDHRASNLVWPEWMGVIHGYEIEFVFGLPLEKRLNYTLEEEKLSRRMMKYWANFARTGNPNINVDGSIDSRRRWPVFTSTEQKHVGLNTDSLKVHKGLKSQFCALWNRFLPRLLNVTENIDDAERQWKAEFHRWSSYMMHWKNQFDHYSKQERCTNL
Cholinesterase (Equus caballus), sequence (P81908 whole entry): as the sequence (P81908 whole entry) above

Compound	IC50 (Cholinesterase [1])	inhibition [2]	also measured
CCN(Cc1ccc(Cl)cc1)Cc1nn(-c2ccccc2F)c2c1CCS(=O)(=O)O2	0.04 µM	4.2%	
COc1ccc(CN(CCO)Cc2nn(-c3ccccc3F)c3c2CCS(=O)(=O)O3)cc1	0.26 µM	3.2%	
O=S1(=O)CCc2c(CN(CCO)Cc3cccc(F)c3)nn(-c3ccccc3F)c2O1	0.09 µM	5%	
O=S1(=O)CCc2c(-c3ccc(Br)cc3)nn(-c3ccccc3Cl)c2O1	3.69 µM		
O=S1(=O)CCc2c(CN(CCO)Cc3ccc(Cl)cc3Cl)nn(-c3ccccc3F)c2O1	0.09 µM	1.8%	
COCCN(Cc1ccc(Br)cc1)Cc1nn(-c2ccccc2F)c2c1CCS(=O)(=O)O2	0.15 µM	4.8%	
O=S1(=O)CCc2c(-c3ccc(F)cc3)nn(-c3ccccc3Cl)c2O1	0.13 µM		
O=S1(=O)CCc2c(CN(CCO)Cc3cccc(Br)c3)nn(-c3ccccc3F)c2O1	0.33 µM	0.8%	
O=S1(=O)CCc2c(CN(CCO)Cc3ccccc3)nn(-c3ccccc3F)c2O1	0.04 µM	5.4%	logD at 48 h [3]: 2.05
O=S1(=O)CCc2c(CN(CCO)Cc3ccccc3)nn(-c3ccccc3Cl)c2O1	0.04 µM		
O=S1(=O)CCc2c(-c3ccc(Br)cc3)nn(-c3ccccc3F)c2O1	0.47 µM		
O=S1(=O)CCc2c(CN3CCOCC3)nn(-c3ccccc3F)c2O1	0.15 µM		
CCN(Cc1ccccc1)Cc1nn(-c2ccccc2Cl)c2c1CCS(=O)(=O)O2	0.05 µM		
O=S1(=O)CCc2c(CN(CCO)Cc3cccc(Cl)c3)nn(-c3ccccc3F)c2O1	0.19 µM	4.7%	
COc1ccc(-c2nn(-c3ccc(Cl)cc3)c3c2CCS(=O)(=O)O3)cc1	8.78 µM		
CN(Cc1ccccc1)Cc1nn(-c2ccccc2F)c2c1CCS(=O)(=O)O2	0.08 µM		logD at 48 h [3]: 1.78
CN(Cc1ccc(Br)cc1)Cc1nn(-c2ccccc2F)c2c1CCS(=O)(=O)O2	0.07 µM	0.2%	inhibition at 20 min, 20 µM [4]: 33.6%
O=S1(=O)CCc2c(-c3ccccc3)nn(-c3ccccc3Cl)c2O1	0.17 µM		
CN(Cc1ccccc1)Cc1nn(-c2ccccc2Cl)c2c1CCS(=O)(=O)O2	0.07 µM		
O=S1(=O)CCc2c(-c3ccc(Cl)cc3)nn(-c3ccccc3F)c2O1	0.2 µM		
O=S1(=O)CCc2c(CCl)nn(-c3ccccc3F)c2O1	0.19 µM		
O=S1(=O)CCc2c(CN(CCO)Cc3ccc(Br)cc3)nn(-c3ccccc3F)c2O1	0.0077 µM	22.2%	inhibition at 20 min, 20 µM [4]: 43.3%; inhibition [5]: Active; Ki (Cholinesterase [6]): 0.024 µM; logD at 48 h [3]: 1.93; Activity (HepG2 [7]): 82.8%; Activity (L02 [8]): 95.3%; viability at 25 µM [9]: 49.6%; viability at […] [10]: 40.9%; Activity (HepG2 [11]): Non-Toxic; Activity (L02 [12]): Non-Toxic; Activity (PC-12): Dose-dependent effect; Selectivity Index [13]: > 2000
COCCN(Cc1ccc(Cl)cc1)Cc1nn(-c2ccccc2F)c2c1CCS(=O)(=O)O2	0.09 µM	3.6%	
CN1CCN(Cc2nn(-c3ccccc3F)c3c2CCS(=O)(=O)O3)CC1	2.17 µM		

Compound	IC50 (Cholinesterase [1])	inhibition [2]	also measured
COCCN(Cc1ccccc1)Cc1nn(-c2ccccc2F)c2c1CCS(=O)(=O)O2	0.24 µM	2.3%	
O=S1(=O)CCc2c(CN(CCO)Cc3ccc(F)cc3)nn(-c3ccccc3F)c2O1	0.0083 µM	5.5%	logD at 48 h [3]: 2.42
O=S1(=O)CCc2c(CN3CCN(Cc4ccccc4)CC3)nn(-c3ccccc3F)c2O1	0.68 µM		
COCCN(Cc1ccc(F)cc1)Cc1nn(-c2ccccc2F)c2c1CCS(=O)(=O)O2	0.11 µM	6.3%	
Cc1nn(-c2ccccc2F)c2c1CCS(=O)(=O)O2	1.19 µM		
COc1ccc(CN(CCO)Cc2nn(-c3ccccc3F)c3c2CCS(=O)(=O)O3)cc1OC	0.56 µM	5.5%	
O=S1(=O)CCc2c(CN3CCN(Cc4ccccc4)CC3)nn(-c3ccccc3Cl)c2O1	0.46 µM		
O=S1(=O)CCc2c(CN3CCOCC3)nn(-c3ccccc3Cl)c2O1	0.41 µM		
CN(Cc1ccc(Cl)cc1)Cc1nn(-c2ccccc2F)c2c1CCS(=O)(=O)O2	0.02 µM	6.1%	
O=S1(=O)CCc2c(CCl)nn(-c3ccccc3Cl)c2O1	0.2 µM		
CCN(Cc1ccc(F)cc1)Cc1nn(-c2ccccc2F)c2c1CCS(=O)(=O)O2	0.07 µM	0.6%	
O=S1(=O)CCc2c(C3CC3)nn(-c3ccccc3F)c2O1	0.14 µM		logD at 48 h [3]: 2.09
CCN(Cc1ccccc1)Cc1nn(-c2ccccc2F)c2c1CCS(=O)(=O)O2	0.08 µM	1.8%	logD at 48 h [3]: 2
O=S1(=O)CCc2c(C3CC3)nn(-c3cccc(Cl)c3)c2O1	0.7 µM		
O=S1(=O)CCc2c(-c3ccc(Cl)cc3)nn(-c3ccccc3Cl)c2O1	1.58 µM		
O=S1(=O)CCc2c(-c3ccccc3)nn(-c3ccccc3F)c2O1	0.18 µM		
O=S1(=O)CCc2c(-c3ccc(F)cc3)nn(-c3ccccc3F)c2O1	0.16 µM		
CN1CCN(Cc2nn(-c3ccccc3Cl)c3c2CCS(=O)(=O)O3)CC1	2.22 µM		
CN(Cc1ccc(F)cc1)Cc1nn(-c2ccccc2F)c2c1CCS(=O)(=O)O2	0.04 µM	5.7%	
Cc1ccc(CN(CCO)Cc2nn(-c3ccccc3F)c3c2CCS(=O)(=O)O3)cc1	0.17 µM	5.2%	
O=S1(=O)CCc2c(C3CC3)nn(-c3ccccc3Cl)c2O1	0.18 µM		
O=S1(=O)CCc2c(C3CC3)nn(-c3cccc(F)c3)c2O1	0.37 µM		
CCN(Cc1ccc(Br)cc1)Cc1nn(-c2ccccc2F)c2c1CCS(=O)(=O)O2	0.07 µM	12.9%	
O=S1(=O)CCc2c(CN(CCO)Cc3ccc(Cl)cc3)nn(-c3ccccc3F)c2O1	0.09 µM	10.2%	
